From PubChem BioAssay
The source made the active and inactive calls. Unless noted, no stated cut-off is given here; in the data, active means inhibition above about 30%; inactive means the rest.

What was measured:
[1] = HUVEC growth inhibition – cell-based, human, primary screen (AID 575;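 active means viability at or below 30% in both replicate assays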;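 further: 100% = median of untreated cell wells with 0.1% DMSO on each plate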); conditions: HUVEC proliferation, CellTiter-Glo luminescence, 72 h; at 10 µM; stronger effect = lower value
Summary of the method: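 Assay system: primary human umbilical vein endothelial cells / Buffer or medium: endothelial basal medium with 2% FBS plus growth supplements / Compound dosing: one dose, 10 µM final, 0.1% DMSO / Timing: 72 h treatment at 37 °C / Signal: CTG luminescence / Benchmarks: 32 DMSO-only cell-control wells (high), 32 MePR drug-control wells (low) per plate / Plate: collagen-coated 384-well format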

[2] = growth inhibitors of H69AR lung tumor, primary screen, human, duplicate replicates (AID 580;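 active means viability at or under a set limit in both replicates, limit being median viability minus 3 SD, cut at about 48% in these data, passing the limit was not always enough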;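 further: 100% = mean luminescence of untreated wells and 0% = no signal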); conditions: H69AR lung tumor cells viability, ATP luminescence, 72 h; at 10 µM; stronger effect = lower value
[3] = reversal of MRP1-mediated doxorubicin resistance, pilot screen, H69AR cells, doxorubicin co-treatment (AID 601;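 active means viability loss from added drug above about 55%, and viability with drug at most 40%, in both replicates, limit read from the data, passing the limit was not always enough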); conditions: CellTiter-Glo, 72 h, at 10 µM; for differential viability (reversal): stronger effect = higher value
[4] = 384-well plate pilot, post-Golgi transport modulator project, inhibition of yeast transport mutant growth (AID 636; in the data active means inhibition above about 31%); conditions: absorbance 615 nm, about 18 h, stronger effect = higher value
[5] = growth suppression of yeast trafficking mutant, preliminary HTS, modulators of trafficking downstream of Golgi apparatus project, 1536-format plate, OD 615 nm (AID 637); conditions: yeast transport mutant growth, absorbance 615 nm, 18 h; stronger effect = higher value
[6] = H69AR cells + 2 uM doxorubicin, measured here: viability with 2 uM doxorubicin, stronger effect = lower value
[7] = H69AR cells, compound alone cytotoxicity

Compound | viability [1] | viability [2] | differential viability (reversal) ([3]; H69AR cells + 2 uM doxorubicin) | viability [3, 6] [%] | viability [3, 7] [%] | inhibition [4] | inhibition [5]
Cc1cccc2cc(C(c3nnnn3C(C)(C)C)N3CCN(C(=O)c4ccco4)CC3)c(=O)[nH]c12 (stereo not drawn) | 86.4% (inactive) | 79.3% (inactive) | -3.69% (inactive) | 83 | 79.3 | -6.32% (inactive) | 0% (inactive)
O=C1C2ON(c3ccccc3)C(c3cccnc3)C2C(=O)N1c1ccccc1 (stereo not drawn) | 104% (inactive) | 89.8% (inactive) | 2.77% (inactive) | 87.1 | 89.8 | -1.45% (inactive) | -10.3% (inactive)
CCc1nc(C)ccc1OCC(=O)O | 102% (inactive) | 93% (inactive) | -12.6% (inactive) | 106 | 93 | 4.8% (inactive) | 2.7% (inactive)
CC(=O)C1=C(C)NC(=O)NC1c1cccc(O)c1 (stereo not drawn) | 99.8% (inactive) | 94.4% (inactive) | 8.07% (inactive) | 86.3 | 94.4 | -2.93% (inactive) | 0.16% (inactive)
COCCn1cc(C(=O)NCCCN2CCC(C)CC2)c2c3ccccc3n(C)c2c1=O | 90.7% (inactive) | 88.8% (inactive) | 2.62% (inactive) | 86.2 | 88.8 | -5.97% (inactive) | 1.11% (inactive)
Cc1cc(NC(=O)COc2ncnc3sc(C)c(C)c23)no1 | 97.6% (inactive) | 89.8% (inactive) | 3.08% (inactive) | 86.7 | 89.8 | -3.77% (inactive) | 5.56% (inactive)
O=C(CC1CCCCC1)NCc1ccccn1 | 92.2% (inactive) | 95.8% (inactive) | 12.9% (inactive) | 82.9 | 95.8 | -3.42% (inactive) | -6.67% (inactive)
CN1CCN(CC#CCC(O)(c2ccccc2)C2CCCC2)CC1 (stereo not drawn) | 102% (inactive) | 91.7% (inactive) | 1.13% (inactive) | 90.5 | 91.7 | -6.4% (inactive) | -2.38% (inactive)
O=C(Cc1c[nH]c2ccccc12)N1CCc2ccccc21 | 88.9% (inactive) | 80.7% (inactive) | 13.1% (inactive) | 67.5 | 80.7 | -2.99% (inactive) | -2.86% (inactive)
CCOC(=O)c1cc2c(=O)n3cccc(C)c3nc2n(CCOC)c1=NC(=O)c1ccncc1 | 104% (inactive) | 82.6% (inactive) | -10.1% (inactive) | 92.6 | 82.6 | -4.13% (inactive) | 3.33% (inactive)
CCOc1ccc(N(CC(=O)NCc2cccc(OC)c2)S(=O)(=O)c2c(C)noc2C)cc1 | 93.4% (inactive) | 91.2% (inactive) | -4.58% (inactive) | 95.8 | 91.2 | 0.27% (inactive) | -2.86% (inactive)
O=C(Nc1nccs1)c1cccc(NC(=O)C2CC2)c1 | 103% (inactive) | 87.5% (inactive) | 8.43% (inactive) | 79.1 | 87.5 | -6.13% (inactive) | -0.48% (inactive)
COC(=O)c1[nH]c2c(c1C)C(=O)CC(c1cccs1)C2 (stereo not drawn) | 44.9% (inactive) | 36.7% (active) | -39.3% (inactive) | 76 | 36.7 | -6.05% (inactive) | 4.13% (inactive)
O=C(CSc1nc(C2CCCCC2)n(-c2ccccc2)n1)NCCN1C(=O)CSC1=O | 103% (inactive) | 98.8% (inactive) | -4.29% (inactive) | 103 | 98.8 | -5.84% (inactive) | 1.27% (inactive)
O=C(c1cnn2c1NC(c1ccco1)CC2C(F)(F)F)N1CCN(c2cccc(Cl)c2)CC1 (stereo not drawn) | 48.7% (inactive) | 9.38% (active) | -61.4% (inactive) | 70.8 | 9.38 | -6% (inactive) | -2.22% (inactive)
CCCC(CCC)n1[nH]c(=O)c2c(C)cc(C)nc21 | 108% (inactive) | 104% (inactive) | 1.53% (inactive) | 103 | 104 | 0.26% (inactive) | -3.17% (inactive)
O=C(CCCCn1c(=O)[nH]c2ccsc2c1=O)NCc1cccnc1 | 96.3% (inactive) | 99.1% (inactive) | 2.01% (inactive) | 97.1 | 99.1 | -1.18% (inactive) | -0.63% (inactive)
O=C(NCc1ccco1)C1Cc2ccccc2CN1S(=O)(=O)c1ccccc1F (stereo not drawn) | 57.5% (inactive) | 25.3% (active) | -9.23% (inactive) | 34.6 | 25.3 | -1.95% (inactive) | 1.27% (inactive)
O=C(Cc1ccsc1-c1ccccc1)NO | 72.8% (inactive) | 1.73% (active) | 0.35% (inactive) | 1.39 | 1.73 | -3.82% (inactive) | 4.29% (inactive)
O=S1(=O)C=C(Sc2nc3ccccc3s2)c2ccccc21 | 9.16% (active) | 1.38% (active) | 0.39% (inactive) | 0.99 | 1.38 | 37.3% (active) | 55.6% (active)

Compound | viability [1] | viability [2] | differential viability (reversal) ([3]; H69AR cells + 2 uM doxorubicin) | viability [3, 6] [%] | viability [3, 7] [%] | inhibition [4] | inhibition [5]
CCCN(CCC)c1nc2ccccc2n2c(C)nnc12 | 85.3% (inactive) | 81.1% (inactive) | -4.65% (inactive) | 85.8 | 81.1 | -1.45% (inactive) | 8.1% (inactive)
CCCC1CCC(C(=O)Nn2c(C)nc3ccccc3c2=O)CC1 (stereo not drawn) | 104% (inactive) | 98.2% (inactive) | 14.9% (inactive) | 83.3 | 98.2 | -3.16% (inactive) | 0.95% (inactive)
Cc1ccc(O)c(C(=O)c2cc(C#N)c(=O)n(CC3CCCO3)c2)c1 (stereo not drawn) | 93.2% (inactive) | 89.7% (inactive) | -2.82% (inactive) | 92.6 | 89.7 | -1.3% (inactive) | 0.16% (inactive)
Cc1c(NC(=O)c2cnn3c2NC(c2ccco2)CC3C(F)(F)F)c(=O)n(-c2ccccc2)n1C (stereo not drawn) | 81.5% (inactive) | 103% (inactive) | 15.8% (inactive) | 87 | 103 | -2.47% (inactive) | 3.65% (inactive)
O=C(CSc1nnc(-c2ccncc2)o1)Oc1ccccc1 | 101% (inactive) | 102% (inactive) | 15.9% (inactive) | 85.9 | 102 | -6.4% (inactive) | 3.02% (inactive)
Cc1ccc(CSc2nc3c(c(=O)[nH]2)C(c2ccncc2)C2=C(CCCC2=O)N3)cc1 (stereo not drawn) | 72.5% (inactive) | 97.9% (inactive) | 6.75% (inactive) | 91.1 | 97.9 | -3.03% (inactive) | 2.22% (inactive)
CCCN(CCO)Cc1cccc(Br)c1 | 101% (inactive) | 99.1% (inactive) | 5.32% (inactive) | 93.8 | 99.1 | -6.05% (inactive) | 3.65% (inactive)
CCCOc1ccc(C2C(C(=O)c3ccc(C)o3)=C(O)C(=O)N2Cc2cccnc2)cc1 (stereo not drawn) | 110% (inactive) | 97.8% (inactive) | 3.76% (inactive) | 94 | 97.8 | -5.79% (inactive) | 1.75% (inactive)
CCOc1ccccc1N1CCN(S(=O)(=O)c2cccc3nsnc23)CC1 | 84.1% (inactive) | 86.1% (inactive) | 4.72% (inactive) | 81.4 | 86.1 | 0.26% (inactive) | 10.9% (inactive)
OCCn1c(CSc2nnc(-c3ccco3)n2-c2ccccc2)nc2ccc(Cl)cc21 | 68.7% (inactive) | 84.9% (inactive) | 3.29% (inactive) | 81.7 | 84.9 | -5.45% (inactive) | -3.97% (inactive)
COc1ccc(Nc2ncc3c(n2)CC(c2ccc(OC)cc2)CC3=O)cc1 (stereo not drawn) | 84.4% (inactive) | 97.4% (inactive) | 3.81% (inactive) | 93.6 | 97.4 | -4% (inactive) | 4.92% (inactive)
Nc1nc(Nc2cccc3ccccc23)nc(C2CCCC2=O)n1 (stereo not drawn) | 89.7% (inactive) | 18% (active) | 0.545% (inactive) | 17.5 | 18 | -4.46% (inactive) | 3.45% (inactive)
Cn1c(=O)c2c(nc(SCC(=O)NCc3ccc4c(c3)OCO4)n2Cc2ccccc2)n(C)c1=O | 93.4% (inactive) | 92.6% (inactive) | -7.06% (inactive) | 99.7 | 92.6 | 0.26% (inactive) | -4.13% (inactive)
O=C(CN1CCN(c2ncc(C(F)(F)F)cc2Cl)CC1)Nc1ccc2c(c1)OCO2 | 85.7% (inactive) | 93.2% (inactive) | 0.28% (inactive) | 92.9 | 93.2 | 0.65% (inactive) | -4.29% (inactive)
Cc1cc(NC(=O)c2cc(-c3ccco3)on2)n(-c2ccccc2)n1 | 80.7% (inactive) | 106% (inactive) | 13% (inactive) | 92.6 | 106 | -2.5% (inactive) | 1.9% (inactive)
O=C(Nc1ccc(N2CCOCC2)cc1)C1CC1 | 109% (inactive) | 97.1% (inactive) | 8.07% (inactive) | 89 | 97.1 | -5.33% (inactive) | 3.49% (inactive)
O=C(CSc1nnc2c3cc(F)ccc3nc(-c3ccccc3)n12)N1CCOCC1 | 77% (inactive) | 72.6% (inactive) | 0.06% (inactive) | 72.5 | 72.6 | 0.27% (inactive) | 1.59% (inactive)
CC(C)Cc1nc2oc3c(N4CCN(CCO)CC4)ncnc3c2c2c1CCCC2 | 52.4% (inactive) | 42.6% (active) | -12.1% (inactive) | 54.7 | 42.6 | -0.26% (inactive) | -6.33% (inactive)
Nc1nc(-c2ccc(Cl)cc2)cc(C(F)(F)F)n1 | 107% (inactive) | 105% (inactive) | 13.3% (inactive) | 91.3 | 105 | -1.82% (inactive) | -1.11% (inactive)
